This is a sample that favours compounds with a hit; in the whole collection about 2.3% have one here.
TRPC4 potent: positive allosteric modulators of TRPC4, primary screen, cell-based, mouse TRPC4beta, HEK293 mu-opioid, Fluo-4 calcium. B-score at 10 µM. AID 2227, 2009. 0.42% of 310,000 active. DAMGO EC20, Fluo-4 Ca2+ flux; stronger effect = higher value. Short transient receptor potential channel 4 (Mus musculus), Q9QUQ5;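 active means B-score of calcium response area above 5 SD of library B-scores, with initial fluorescence ratio within 5 SD of library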;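 further: B-score of integrated fluorescence ratio over time as area under calcium response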
Target sequence (Q9QUQ5 whole entry, looked up): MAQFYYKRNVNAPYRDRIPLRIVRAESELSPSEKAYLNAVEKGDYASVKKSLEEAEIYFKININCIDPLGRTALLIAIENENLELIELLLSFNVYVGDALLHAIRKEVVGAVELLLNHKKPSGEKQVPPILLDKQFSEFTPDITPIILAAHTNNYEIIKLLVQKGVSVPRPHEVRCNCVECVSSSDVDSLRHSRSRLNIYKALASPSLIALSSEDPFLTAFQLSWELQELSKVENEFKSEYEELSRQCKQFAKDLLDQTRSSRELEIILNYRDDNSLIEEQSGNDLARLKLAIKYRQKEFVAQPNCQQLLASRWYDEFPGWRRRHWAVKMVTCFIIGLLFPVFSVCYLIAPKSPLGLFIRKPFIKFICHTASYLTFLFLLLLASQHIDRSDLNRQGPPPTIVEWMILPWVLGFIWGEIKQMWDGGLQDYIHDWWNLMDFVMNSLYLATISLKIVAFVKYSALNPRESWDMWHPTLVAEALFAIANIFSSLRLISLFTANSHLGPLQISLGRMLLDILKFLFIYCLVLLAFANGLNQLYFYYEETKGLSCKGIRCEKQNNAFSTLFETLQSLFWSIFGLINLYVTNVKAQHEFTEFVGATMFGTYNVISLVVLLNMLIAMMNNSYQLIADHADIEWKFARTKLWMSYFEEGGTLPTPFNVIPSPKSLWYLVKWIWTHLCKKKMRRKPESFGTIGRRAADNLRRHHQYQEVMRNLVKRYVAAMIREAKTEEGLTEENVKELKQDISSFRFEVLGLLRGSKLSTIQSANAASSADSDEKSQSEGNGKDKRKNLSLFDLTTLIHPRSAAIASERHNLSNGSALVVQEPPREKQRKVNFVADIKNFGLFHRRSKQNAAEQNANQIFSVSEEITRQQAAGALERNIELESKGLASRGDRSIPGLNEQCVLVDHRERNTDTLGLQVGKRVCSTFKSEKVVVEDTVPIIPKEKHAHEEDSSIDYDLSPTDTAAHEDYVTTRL
TRPC6 act: mouse TRPC6 channel activators, primary screen, cell-based, HEK293, membrane potential dye; HEK293-TRPC6 membrane potential dye fluorescence; stronger effect = higher value; B-score at 10 µM; 0.13% of 310,000 active;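 active means B-score of the integrated fluorescence ratio above library mean plus 3 SD, and starting fluorescence ratio within library mean plus 5 SD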;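 further: higher score means more depolarization so channel activation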
TRPC4 inh: inhibitors of mouse TRPC4 channel, primary screen, Fluo4 calcium, HEK293 TRPC4beta/mu-opioid cells. DAMGO-evoked Fluo4 calcium flux; stronger effect = lower value. B-score at 10 µM. 0.39% of 300,000 active;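 active means B-score over 3 SD under the library average, no early fluorescence shift, positive overall ratio signal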
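System: stable TRPC4beta/mu-opioid receptor HEK293 cells; Dosing: single-point compound dosing; Measured by: Fluo4 Ca2+ flux fluorescence; Read-out basis: per-well B score of integrated baseline-normalized Fluo4 ratio.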
TRPC4 act: activators of mouse TRPC4 channel, primary screen, Fluo4 calcium, HEK293 TRPC4beta/mu-opioid cells; B-score at 10 µM; 0.49% of 310,000 active; Fluo4 calcium fluorescence; stronger effect = higher value; Short transient receptor potential channel 4 (Mus musculus), Q9QUQ5;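 active means B-score above 5 SD of library B-scores, and initial fluorescence ratio not above library mean plus 5 SD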;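 further: positive B-score marks a calcium rise read as TRPC4 activation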
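system = HEK293 cells stably co-expressing mouse TRPC4beta and mu-opioid receptor | schedule = Fluo4 dye loading 45 min at room temperature, 110 s recording | measure = B-scored integrated calcium fluorescence ratio | signal = Fluo4 calcium-sensitive dye fluorescence, kinetic, 1 Hz baseline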
TRPC6 inh: mouse TRPC6 channel inhibitors, primary screen, cell-based, HEK293, membrane potential dye | Short transient receptor potential channel 6 (Mus musculus), Q61143 | ACh-evoked depolarization; stronger effect = lower value | B-score at 10 µM | 1.1% of 310,000 active;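 active means B-score under library mean minus 3 SD, initial fluorescence not abnormally high, positive integrated signal ratio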;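 further: B-score derived from integrated fluorescence ratio over the kinetic read; more negative B-score means stronger inhibition of depolarization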
Starred values were filed as active, the others as inactive; i = inactive.

SMILES | TRPC4 potent | TRPC6 act | TRPC4 inh | TRPC4 act | TRPC6 inh
O=C(NCc1ccccc1)C1=C[C@H](c2ccc(C(F)(F)F)cc2)C[C@H](OCc2ccc(CO)cc2)O1 | 19* | i | i | i | i
CCCCN(CC)CCNC(=O)c1cc2c(=O)[nH]c3ccccc3c2s1 | i | i | i | 48* | i
O=Nc1c(-c2cccc([N+](=O)[O-])c2)nc2ncccn12 | i | i | i | i | i
CCCN1CCN(C(c2cc3cc4c(cc3[nH]c2=O)OCO4)c2nnnn2C(C)(C)C)CC1 (stereo not drawn) | i | i | i | i | i
CC(C)OCCCn1c(=N)c(C(N)=S)cc2c(=O)n3ccccc3nc21 | i | i | i | i | -7.6*
Cc1ccc(-n2c(SCC(=O)O)nc3sc4c(c3c2=O)C(C)CCC4)cc1 (stereo not drawn) | 11* | i | i | i | i
COc1cccc(-c2nn(C)c3sc(C(=O)NCCCN(C)Cc4ccccc4)cc23)c1 | i | i | i | 57* | i
CCCN=C(Nc1ccc(Cl)cc1)c1cccnc1 | i | i | i | i | i
CCN(CC(=O)NC(=O)Nc1ccccc1F)Cc1ccccc1 | i | i | i | i | i
COc1ccc(CNC(=O)CN2c3ccccc3S(=O)(=O)c3ccccc32)cc1 | i | i | i | i | i
Cn1c(N2CCCCC2)nc2c1c(=O)n(Cc1cccc(Br)c1)c(=O)n2C | i | i | i | i | i
COP(=O)(CC(=O)c1ccccc1)CC(=O)c1ccccc1 | i | i | i | i | i
CCCc1ccc(OCc2ccc(C(=O)N3CCCC3)o2)cc1 | 26* | i | i | i | i
CC(C)Cc1ccc(C(C)C(=O)Nc2cccnc2)cc1 (stereo not drawn) | i | i | i | 45* | i
COc1cc(OC)cc(C(=O)NC2CCCN(Cc3ccc(Cl)cc3)C2)c1 (stereo not drawn) | i | i | i | 92* | i
Cc1ccc(C2=NC(C(F)(F)F)(C(F)(F)F)c3c(n(-c4ccc(F)cc4)c(=O)[nH]c3=O)N2)cc1 | 12* | i | i | i | i
COc1ccc2[nH]c(=O)c(CN(C(C)=O)C3CCCCC3)cc2c1 | i | i | i | i | i
Cc1ccc(NC(=S)NC2CC3CCCC(C2)N3Cc2cccs2)cc1 (stereo not drawn) | i | i | i | 48* | i
O=C(CCN1CCN(Cc2ccccc2)CC1)Nc1ccc(OCc2ccccc2)cc1 | 15* | i | i | i | i
CCCc1c(O)nc(SCCN(CCC)CCC)[nH]c1=O | 19* | i | i | 49* | i
COc1ccc2nc(C)cc(Nc3ccc(C(=O)O)cc3)c2c1 | i | i | i | i | i
COc1ccccc1Nc1cc(C(=O)NCCCN2CCOCC2)c2ccccc2n1 | i | i | i | i | i
CCn1cc(CN2CCC(n3nccc3NC(=O)CCCc3ccccc3)CC2)cn1 | i | i | -7* | 43* | i
CNCC(C)COc1ccccc1OCc1ccccc1 (stereo not drawn) | i | i | -6* | i | i
CC(C)OCCCNS(=O)(=O)c1ccc2c(c1)oc(=O)n2C | i | i | i | i | i
SMILES | TRPC4 potent | TRPC6 act | TRPC4 inh | TRPC4 act | TRPC6 inh
CC(C)(CO)NCC(O)COc1ccc2c(c1)CCC2 (stereo not drawn) | i | i | i | i | i
COc1ccc(C(CNc2ccc(C(F)(F)F)cn2)N(C)C)cc1OC (stereo not drawn) | i | i | -6* | i | i
CC(C)c1nc(SCC(=O)Nc2cccc(C(F)(F)F)c2)c2c(=O)n(C)c(=O)n(C)c2n1 | 12* | i | i | i | i
CNC[C@H](O)c1ccc(O)c(O)c1 | i | i | i | i | i
Cc1oc(-c2ccc(Cl)cc2)nc1CS(=O)CC(=O)NCCN1CCCCCC1 (stereo not drawn) | i | i | i | i | i
CN(C(=O)c1ccccc1[N+](=O)[O-])c1ccccc1C(=O)NCc1ccccc1 | i | i | i | i | i
COc1ccc(C(CCNCc2ccc(N(C)C)cc2)c2ccccc2OC)cc1 (stereo not drawn) | i | i | i | 63* | i
Cc1ccc(C(=O)Nc2cccnc2N2CCN(C)CC2)cc1 | i | i | i | i | i
CN(C)C(CNc1ncnc2sc3c(c12)CCCC3)c1ccco1 (stereo not drawn) | i | i | i | 121* | i
OCCNc1nc(Nc2ccccc2)nc(Nc2ccccc2)n1 | i | i | i | i | i
O=C1CC(O)(C(F)(F)F)Oc2c1ccc1ccccc21 (stereo not drawn) | i | i | i | 142* | i
CC(C)(C)OC(=O)NCC1CCC(C(=O)NC[C@H](CC(=O)O)c2ccc(Cl)cc2)CC1 (stereo partly drawn) | i | i | i | i | i
CCOc1cc(/C=C2\CN(CC)C/C(=C\c3ccc(O)c(OCC)c3)C2=O)ccc1O | 17* | i | i | i | i
COc1ccccc1N1CCN(C2CCCCC2NS(=O)(=O)c2ccc(Cl)cc2)CC1 (stereo not drawn) | i | i | i | i | i
CC1CCc2c(C(=O)N3CCN(S(=O)(=O)c4cccs4)CC3)csc2C1 (stereo not drawn) | 29* | i | i | i | i
O=C(N/N=C/c1ccccn1)c1ccc([N+](=O)[O-])cc1Cl | i | i | i | i | i
CCc1ccccc1N1CC(C(=O)Nc2nccs2)CC1=O (stereo not drawn) | i | i | i | i | i
CC(C)Cn1cnc2c1c(=O)[nH]c(=O)n2Cc1ccccc1 | i | i | i | i | i
CCOC(=O)C(CCCCCOc1ccccc1[N+](=O)[O-])C(=O)OCC | i | i | -6* | i | i
COc1ccc(-c2[nH]c3ccccc3c2SCCNC(=O)c2ccccc2)cc1 | i | i | i | i | i
CCCOc1ccc(C(=O)NNC(=S)NC(=O)c2ccccc2[N+](=O)[O-])cc1 | i | i | i | i | i
CN(C1CCCCC1)S(=O)(=O)c1cccc(C(=O)OCC(=O)NC2CCCc3ccccc32)c1 (stereo not drawn) | i | i | i | i | i
COC(=O)c1ccc(N2CCN(C)CC2)c(NC(=O)c2cccs2)c1 | i | i | i | 142* | i
COc1cc(C(Nc2ccccn2)c2c(NC(=O)c3ccco3)sc(C)c2C)cc(OC)c1OC (stereo not drawn) | i | i | i | i | i

Screening data as filed in PubChem BioAssay.
